Test results: ChEMBL document CHEMBL1687714, “Genetic analysis of fenhexamid-resistant field isolates of the phytopathogenic fungus Botrytis cinerea” (Antimicrob Agents Chemother, 2008)
Converted amounts (≈) assume the structure as drawn. The source made the active and inactive calls. No cut-off for these calls is given here.

Assays:
Botrytis cinerea [1] = test: Antifungal activity against highly fenhexamid-resistant Botrytis cinerea 214 assessed as inhibition of germ tube elongation after 24 hrs; format: functional, organism-based; settings: Botrytis cinerea, 214, 24 h
Botrytis cinerea [2] = test: Antifungal activity against moderately to slightly fenhexamid-resistant Botrytis cinerea 286 assessed as inhibition of germ tube elongation after 24 hrs; format: functional, organism-based; settings: Botrytis cinerea, 286, 24 h
Botrytis cinerea [3] = test: Antifungal activity against moderately to slightly fenhexamid-resistant Botrytis cinerea 57 assessed as inhibition of mycelium growth measured over 5 days; format: functional, organism-based; settings: Botrytis cinerea, 57, 120 h
Botrytis cinerea [4] = test: Antifungal activity against moderately to slightly fenhexamid-resistant Botrytis cinerea 453b assessed as inhibition of germ tube elongation after 24 hrs; format: functional, organism-based
Botrytis cinerea [5] = test: Antifungal activity against highly fenhexamid-resistant Botrytis cinerea 506b assessed as inhibition of mycelium growth measured over 5 days; format: functional, organism-based; settings: 120 h
Botrytis cinerea [6] = test: Antifungal activity against highly fenhexamid-resistant Botrytis cinerea MK3-1 assessed as inhibition of germ tube elongation after 24 hrs; format: functional, organism-based; settings: MK3-1, 24 h
Botrytis cinerea [7] = test: Antifungal activity against highly fenhexamid-resistant Botrytis cinerea 440a assessed as inhibition of germ tube elongation after 24 hrs; format: functional, organism-based
Botrytis cinerea [8] = test: Antifungal activity against moderately to slightly fenhexamid-resistant Botrytis cinerea 452 assessed as inhibition of germ tube elongation after 24 hrs; format: functional, organism-based; settings: Botrytis cinerea, 452, 24 h
Botrytis cinerea [9] = test: Antifungal activity against Botrytis cinerea 1837 expressing erg27 HydR3+ alleles assessed as appearance of dense mycelium up to 20 ug/ml; format: functional, organism-based
Procedure, shortened: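 Spores of parental strains were spread on YSS (synthetic complete) medium containing fenhexamid at several concentrations, without hygromycin B. Growth was scored after 7 days at 21°C.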

Botrytis cinerea [10] = test: Antifungal activity against moderately to slightly fenhexamid-resistant Botrytis cinerea 05-1.27 assessed as inhibition of mycelium growth measured over 5 days; format: functional, organism-based; settings: 05-1.27, 120 h
Botrytis cinerea [11] = test: Antifungal activity against moderately to slightly fenhexamid-resistant Botrytis cinerea 202 assessed as inhibition of mycelium growth measured over 5 days; format: functional, organism-based; settings: Botrytis cinerea, 202, 120 h
Botrytis cinerea [12] = test: Antifungal activity against moderately to slightly fenhexamid-resistant Botrytis cinerea 221 assessed as inhibition of mycelium growth measured over 5 days; format: functional, organism-based; settings: Botrytis cinerea, 221, 120 h
Botrytis cinerea [13] = test: Antifungal activity against highly fenhexamid-resistant Botrytis cinerea 05-190 assessed as inhibition of mycelium growth measured over 5 days; format: functional, organism-based; settings: 05-190, 120 h
Botrytis cinerea [14] = test: Antifungal activity against moderately to slightly fenhexamid-resistant Botrytis cinerea 453b assessed as inhibition of mycelium growth measured over 5 days; format: functional, organism-based; settings: 120 h
Botrytis cinerea [15] = test: Antifungal activity against highly fenhexamid-resistant Botrytis cinerea MK3-31 assessed as inhibition of germ tube elongation after 24 hrs; format: functional, organism-based; settings: MK3-31, 24 h
Botrytis cinerea [16] = test: Antifungal activity against moderately to slightly fenhexamid-resistant Botrytis cinerea 365 assessed as inhibition of germ tube elongation after 24 hrs; format: functional, organism-based; settings: Botrytis cinerea, 365, 24 h
Botrytis cinerea [17] = test: Antifungal activity against highly fenhexamid-resistant Botrytis cinerea 520a assessed as inhibition of mycelium growth measured over 5 days; format: functional, organism-based; settings: 120 h
Botrytis cinerea [18] = test: Antifungal activity against highly fenhexamid-resistant Botrytis cinerea 223b assessed as inhibition of germ tube elongation after 24 hrs; format: functional, organism-based
Botrytis cinerea [19] = test: Antifungal activity against fenhexamid-senistive Botrytis cinerea SAS56 assessed as inhibition of mycelium growth measured over 5 days; format: functional, organism-based; settings: SAS56, 120 h
Botrytis cinerea [20] = test: Antifungal activity against fenhexamid-senistive Botrytis cinerea B05.10 assessed as inhibition of mycelium growth measured over 5 days; format: functional, organism-based; settings: B05.10, 120 h
Botrytis cinerea [21] = test: Antifungal activity against fenhexamid-senistive Botrytis cinerea SAS56 assessed as inhibition of germ tube elongation after 24 hrs; format: functional, organism-based; settings: SAS56, 24 h
Botrytis cinerea [22] = test: Antifungal activity against highly fenhexamid-resistant Botrytis cinerea 214 assessed as inhibition of mycelium growth measured over 5 days; format: functional, organism-based; settings: Botrytis cinerea, 214, 120 h
Botrytis cinerea [23] = test: Antifungal activity against highly fenhexamid-resistant Botrytis cinerea 520b assessed as inhibition of mycelium growth measured over 5 days; format: functional, organism-based; settings: 120 h
Botrytis cinerea [24] = test: Antifungal activity against moderately to slightly fenhexamid-resistant Botrytis cinerea 57 assessed as inhibition of germ tube elongation after 24 hrs; format: functional, organism-based; settings: Botrytis cinerea, 57, 24 h
Botrytis cinerea [25] = test: Antifungal activity against highly fenhexamid-resistant Botrytis cinerea MK5-14 assessed as inhibition of germ tube elongation after 24 hrs; format: functional, organism-based; settings: MK5-14, 24 h
Botrytis cinerea [26] = test: Antifungal activity against HydR3 deficient Botrytis cinerea 453 harboring TELerg N369D mutant at 5 ug/ml relative to wild-type; format: functional, organism-based
Procedure, shortened: (§1)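 In the dominance test, the recipient strains 453b and 286 were transformed with different erg27 alleles. Spores of the transformants were grown on YSS medium containing fenhexamid at different concentrations and 50 µg ml–1 hygromycin B. Parental strains were grown without hygromycin. Growth was scored after 7 days at 21°C.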

Botrytis cinerea [27] = test: Antifungal activity against highly fenhexamid-resistant Botrytis cinerea 05-190 assessed as inhibition of germ tube elongation after 24 hrs; format: functional, organism-based; settings: 05-190, 24 h
Botrytis cinerea [28] = test: Antifungal activity against Botrytis cinerea B05.10 harboring TELerg F412S mutant assessed as appearance of mycelium growth up to 20 ug/ml; format: functional
Procedure, shortened: (§2)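 B05.10 transformants carrying the erg27 allele on the pFTELerg plasmid were grown on rich medium with hygromycin B until conidiation. Spores were spread on YSS (synthetic complete) medium with 50 µg ml–1 hygromycin B and fenhexamid at 1 to 20 µg ml–1. After 7 days at 21°C, spores developing mycelium were scored under the microscope.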

Botrytis cinerea [29] = test: Antifungal activity against highly fenhexamid-resistant Botrytis cinerea 440b assessed as inhibition of germ tube elongation after 24 hrs; format: functional, organism-based
Botrytis cinerea [30] = test: Antifungal activity against highly fenhexamid-resistant Botrytis cinerea 264 assessed as inhibition of germ tube elongation after 24 hrs; format: functional, organism-based; settings: Botrytis cinerea, 264, 24 h
Botrytis cinerea [31] = test: Antifungal activity against highly fenhexamid-resistant Botrytis cinerea 05-AVB assessed as inhibition of germ tube elongation after 24 hrs; format: functional, organism-based
Botrytis cinerea [32] = test: Antifungal activity against HydR3 deficient Botrytis cinerea 453 harboring TELerg F412I mutant at 2 ug/ml relative to wild-type; format: functional, organism-based; procedure, shortened: as §1
Botrytis cinerea [33] = test: Antifungal activity against highly fenhexamid-resistant Botrytis cinerea 533 assessed as inhibition of germ tube elongation after 24 hrs; format: functional, organism-based; settings: Botrytis cinerea, 533, 24 h
Botrytis cinerea [34] = test: Antifungal activity against HydR3 deficient Botrytis cinerea 453 harboring TELerg N369D mutant at 10 ug/ml relative to wild-type; format: functional, organism-based; procedure, shortened: as §1
Botrytis cinerea [35] = test: Antifungal activity against highly fenhexamid-resistant Botrytis cinerea 379a assessed as inhibition of germ tube elongation after 24 hrs; format: functional, organism-based
Botrytis cinerea [36] = test: Antifungal activity against highly fenhexamid-resistant Botrytis cinerea 1837 assessed as inhibition of germ tube elongation after 24 hrs; format: functional, organism-based; settings: Botrytis cinerea, 1837, 24 h
Botrytis cinerea [37] = test: Antifungal activity against highly fenhexamid-resistant Botrytis cinerea 312 assessed as inhibition of mycelium growth measured over 5 days; format: functional, organism-based; settings: Botrytis cinerea, 312, 120 h
Botrytis cinerea [38] = test: Antifungal activity against Botrytis cinerea B05.10 harboring TELerg F412I mutant assessed as appearance of mycelium growth up to 20 ug/ml; format: functional; procedure, shortened: as §2
Botrytis cinerea [39] = test: Antifungal activity against highly fenhexamid-resistant Botrytis cinerea 223a assessed as inhibition of germ tube elongation after 24 hrs; format: functional, organism-based
Botrytis cinerea [40] = test: Antifungal activity against highly fenhexamid-resistant Botrytis cinerea 223b assessed as inhibition of mycelium growth measured over 5 days; format: functional, organism-based; settings: 120 h

**Q.** Which EC50 (Botrytis cinerea [1]) does the source give for CC1(C(=O)Nc2ccc(O)c(Cl)c2Cl)CCCCC1 [FENHEXAMID] here?
**A.** The EC50 was 10 µg/mL (≈ 33.1 µM).

**Q.** What about the EC50 (Botrytis cinerea [2]) of the same compound?
**A.** Its EC50 is 4 µg/mL (≈ 13.2 µM).

**Q.** What about the EC50 (Botrytis cinerea [3]) of the same compound?
**A.** The EC50 was under 0.3 µg/mL.

**Q.** What about the EC50 (Botrytis cinerea [4]) of the same compound?
**A.** The EC50 was 2 µg/mL (≈ 6.62 µM).

**Q.** And the EC50 (Botrytis cinerea [5])?
**A.** The EC50 was over 10 µg/mL.

**Q.** And the EC50 (Botrytis cinerea [6])?
**A.** Its EC50 is over 5 µg/mL.

**Q.** And the EC50 (Botrytis cinerea [7])?
**A.** Its EC50 is over 10 µg/mL.

**Q.** And the EC50 (Botrytis cinerea [8])?
**A.** The EC50 was 2.5 µg/mL (≈ 8.27 µM).

**Q.** What about the Activity (Botrytis cinerea [9]) of the same compound?
**A.** Its Activity is “inactive”.

**Q.** And the EC50 (Botrytis cinerea [10])?
**A.** The EC50 was 0.2 µg/mL (≈ 0.662 µM).

**Q.** And the EC50 (Botrytis cinerea [11])?
**A.** Its EC50 is under 0.3 µg/mL.

**Q.** And the EC50 (Botrytis cinerea [12])?
**A.** Its EC50 is 0.2 µg/mL (≈ 0.662 µM).

**Q.** What about the EC50 (Botrytis cinerea [13]) of the same compound?
**A.** Its EC50 is over 10 µg/mL.

**Q.** And the EC50 (Botrytis cinerea [14])?
**A.** The EC50 was 1.5 µg/mL (≈ 4.96 µM).

**Q.** What about the EC50 (Botrytis cinerea [15]) of the same compound?
**A.** Its EC50 is over 5 µg/mL.

**Q.** And the EC50 (Botrytis cinerea [16])?
**A.** The EC50 was 2 µg/mL (≈ 6.62 µM).

**Q.** And the EC50 (Botrytis cinerea [17])?
**A.** Its EC50 is 3 µg/mL (≈ 9.93 µM).

**Q.** And the EC50 (Botrytis cinerea [18])?
**A.** The EC50 was over 10 µg/mL.

**Q.** And the EC50 (Botrytis cinerea [19])?
**A.** Its EC50 is under 0.1 µg/mL.

**Q.** What about the EC50 (Botrytis cinerea [20]) of the same compound?
**A.** The EC50 was under 0.03 µg/mL.

**Q.** What about the EC50 (Botrytis cinerea [21]) of the same compound?
**A.** The EC50 was under 0.1 µg/mL.

**Q.** What about the EC50 (Botrytis cinerea [22]) of the same compound?
**A.** Its EC50 is over 10 µg/mL.

**Q.** And the EC50 (Botrytis cinerea [23])?
**A.** The EC50 was 3 µg/mL (≈ 9.93 µM).

**Q.** What about the EC50 (Botrytis cinerea [24]) of the same compound?
**A.** Its EC50 is 2 µg/mL (≈ 6.62 µM).

**Q.** What about the EC50 (Botrytis cinerea [25]) of the same compound?
**A.** Its EC50 is over 5 µg/mL.

**Q.** And the Activity (Botrytis cinerea [26])?
**A.** Its Activity is “inactive”.

**Q.** And the EC50 (Botrytis cinerea [27])?
**A.** The EC50 was over 10 µg/mL.

**Q.** And the Activity (Botrytis cinerea [28])?
**A.** The Activity was 10%.

**Q.** And the EC50 (Botrytis cinerea [29])?
**A.** Its EC50 is over 10 µg/mL.

**Q.** And the EC50 (Botrytis cinerea [30])?
**A.** Its EC50 is over 10 µg/mL.

**Q.** And the EC50 (Botrytis cinerea [31])?
**A.** Its EC50 is over 10 µg/mL.

**Q.** And the Activity (Botrytis cinerea [32])?
**A.** Its Activity is “inactive”.

**Q.** What about the EC50 (Botrytis cinerea [33]) of the same compound?
**A.** The EC50 was over 10 µg/mL.

**Q.** And the Activity (Botrytis cinerea [34])?
**A.** The Activity was “inactive”.

**Q.** What about the EC50 (Botrytis cinerea [35]) of the same compound?
**A.** Its EC50 is over 10 µg/mL.

**Q.** What about the EC50 (Botrytis cinerea [36]) of the same compound?
**A.** Its EC50 is over 10 µg/mL.

**Q.** And the EC50 (Botrytis cinerea [37])?
**A.** Its EC50 is over 10 µg/mL.

**Q.** What about the Activity (Botrytis cinerea [38]) of the same compound?
**A.** Its Activity is 10%.

**Q.** What about the EC50 (Botrytis cinerea [39]) of the same compound?
**A.** Its EC50 is over 10 µg/mL.

**Q.** And the EC50 (Botrytis cinerea [40])?
**A.** The EC50 was over 10 µg/mL.
